Rows were chosen to be rich in hits. Some 1.6% of all compounds tested hit in one or more screens of this group.
HMGR II inh – E. faecalis class II HMG-CoA reductase inhibition | purified E. faecalis HMGR, NADPH absorbance 340 nm kinetic | inhibition, % at 10 µM | 0.41% of 190,000 active | AID 1066;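 active = inhibition above a set limit, the median over all tested compounds plus 3 SD, cut at about 9.5% in these data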;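 note: enzyme runs in reverse so mevalonate oxidation gives rising NADPH absorbance; 0% = complete reaction with DMSO and 100% = background rate lacking mevalonate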
ABCG2 inh – inhibitors of human ABCG2 transporter, ABCB1 counter-screen | Q9UNQ0 | IgMXP3 cells, JC-1 efflux, flow cytometry | inhibition, % at 6.6 µM | 0.1% of 190,000 active | AID 1325;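 active = inhibition above 80%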;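 note: 0% = DMSO and 100% = nicardipine control wells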
Target sequence (Q9UNQ0 whole entry, looked up): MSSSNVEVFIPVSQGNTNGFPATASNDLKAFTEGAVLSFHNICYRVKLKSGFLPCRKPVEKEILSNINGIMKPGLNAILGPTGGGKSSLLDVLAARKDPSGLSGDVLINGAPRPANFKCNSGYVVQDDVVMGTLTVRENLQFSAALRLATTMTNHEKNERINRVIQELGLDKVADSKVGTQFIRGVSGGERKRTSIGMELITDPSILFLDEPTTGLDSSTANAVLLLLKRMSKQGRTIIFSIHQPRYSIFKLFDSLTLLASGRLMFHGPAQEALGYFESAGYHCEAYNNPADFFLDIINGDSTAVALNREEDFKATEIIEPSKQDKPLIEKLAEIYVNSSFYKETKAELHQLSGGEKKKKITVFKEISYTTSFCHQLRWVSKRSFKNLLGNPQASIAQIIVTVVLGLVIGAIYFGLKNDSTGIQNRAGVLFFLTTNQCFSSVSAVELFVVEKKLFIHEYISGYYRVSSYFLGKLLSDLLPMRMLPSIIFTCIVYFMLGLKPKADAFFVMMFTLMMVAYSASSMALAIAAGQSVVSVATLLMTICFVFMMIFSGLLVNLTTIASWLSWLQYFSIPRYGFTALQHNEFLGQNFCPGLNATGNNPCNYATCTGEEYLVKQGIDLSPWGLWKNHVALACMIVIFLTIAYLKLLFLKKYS
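Test system: IgMXP3 (ABCG2) plus far-red-tagged CCRF-Adr (ABCB1) cells. Reagent: JC-1 dye as substrate. Timing: 10 min exposure at 25 °C with rotation, no wash. Measured by: flow cytometric JC-1 green MFI at 530 nm. Read-out: percent efflux inhibition, scaled nicardipine 100% to DMSO 0%. Control set: nicardipine and DMSO wells.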
Diaph inh CS – diaphorase inhibition or chemical oxidation counter-screen. inhibition, % at 20 µM. 0.69% of 190,000 active. AID 1217. diaphorase resazurin-to-resorufin fluorescence, NADH, 16 min; bacterial (C. kluyveri) enzyme, not human;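 active = primary screen inhibition at 20 µM above a set limit, cut at about 50% in these data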;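 note: plate controls were DMSO with full reaction for no effect and wells lacking NADH for full effect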
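Detection: fluorescence of resorufin formed from resazurin, Ex 544/Em 590 nm; test system: Clostridium kluyveri diaphorase enzyme; amount: 0.14 U/mL diaphorase, enzyme working solution; times: 16-min room-temperature incubation before reading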
Diaphorase act – counter-screen for diaphorase-based assays: diaphorase activators and chemical reducers | Diaphorase/resazurin coupled assay, resorufin fluorescence, 16 min; active compounds read high; 1 = vehicle wells, 0 = NADH-free wells | activation factor at 20 µM | 0.005% of 190,000 active;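 active = diaphorase activity raised at least twofold by the compound at 20 µM; inactive = activation factor below 2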
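Assay system: bacterial diaphorase enzyme (C. kluyveri) / Input: enzyme 0.07 U/mL final / Medium: 50 mM HEPES pH 7.4 with 4.542 mM MgCl2, 0.005% Tween 20 / Doses: single compound dose of 20 µM, 1% DMSO final / Incubation: 16 min enzyme reaction, ambient temperature / Signal: fluorescence, excitation 544 nm and emission 590 nm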
p47phox inh – inhibitors of human p47phox binding. P14598. p47phox/p22phox peptide binding, fluorescence polarization, 2 h. inhibition, % at 24.7 µM. 0.53% of 220,000 active. AID 1274;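 active = inhibition above about 30%, limit read from the data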;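 note: 0% = p47phox with labelled peptide and 100% = labelled peptide alone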
ABCB1 inh – blocks JC-1 efflux by human ABCB1 transporter; CCRF-Adr cells, flow cytometry; inhibition, % at 6.6 µM; 0.067% of 190,000 active; P08183; in the data active = inhibition above about 40%;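 note: 0% = vehicle and 100% = reference inhibitor; higher value means more JC-1 retained so stronger ABCB1 efflux block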
Starred values were filed as active, the others as inactive.

How did COc1cccc(OC)c1C(=O)N1CC(C)OC(C)C1 (stereo unspecified) do in these assays?
HMGR II inh: -8; ABCG2 inh: -8; Diaph inh CS: 2; Diaphorase act: 1; p47phox inh: -5; ABCB1 inh: 0

What do the screens show for `Cc1ccc(C)c(N(C(=O)Cn2nnc3ccccc32)C(C(=O)NCc2ccco2)c2ccncc2)c1` (stereo unspecified)?
HMGR II inh: 2; ABCG2 inh: 3; Diaph inh CS: 4; Diaphorase act: 1; p47phox inh: -5; ABCB1 inh: 0

Results for S=c1nc(-c2sccc2OCc2ccc(Cl)cc2Cl)[nH][nH]1 ?
HMGR II inh: -1; ABCG2 inh: -5; Diaph inh CS: 54*; Diaphorase act: 0.5; p47phox inh: -2; ABCB1 inh: -2

What do the screens show for `COc1ccc(-n2nc3cc(C)c(N)c(Br)c3n2)cc1`?
HMGR II inh: 2; ABCG2 inh: 22; Diaph inh CS: 74*; Diaphorase act: 0.3; p47phox inh: -1; ABCB1 inh: 6

How did O=C(c1ccc([N+](=O)[O-])cc1)N1CCSC1c1ccccc1Cl (stereo unspecified) do in these assays?
HMGR II inh: 11*; ABCG2 inh: 11; Diaph inh CS: 6; Diaphorase act: 0.9; p47phox inh: -3; ABCB1 inh: 3

Results for Cn1c2ccccc2c(=O)c2c(=O)n(C3CCCCCC3)c(C3CCCCC3)nc21 ?
HMGR II inh: -2; ABCG2 inh: 33; Diaph inh CS: 27; Diaphorase act: 0.7; p47phox inh: 45*; ABCB1 inh: 1

What do the screens show for `NC(=S)n1[nH]c(-c2ccc([N+](=O)[O-])cc2)c(N=Nc2cccc(Cl)c2)c1=O`?
HMGR II inh: -6; ABCG2 inh: 0; Diaph inh CS: 51*; Diaphorase act: 0.5; p47phox inh: 7; ABCB1 inh: -2

How did c1ccc2c(Nc3nc(N4CCOCC4)c4ccccc4n3)cccc2c1 do in these assays?
HMGR II inh: -3; ABCG2 inh: 28; Diaph inh CS: 15; Diaphorase act: 0.8; p47phox inh: 0; ABCB1 inh: 2

Results for CCCC(=O)Nc1nnc(-c2cccc(OCC)c2)s1 ?
HMGR II inh: -3; ABCG2 inh: 4; Diaph inh CS: 14; Diaphorase act: 0.9; p47phox inh: -1; ABCB1 inh: 1

Results for COc1ccc(C2SCCN2S(=O)(=O)c2ccc(NC(C)=O)cc2)cc1 (stereo unspecified) ?
HMGR II inh: -7; ABCG2 inh: 1; Diaph inh CS: 3; Diaphorase act: 1; p47phox inh: -20; ABCB1 inh: 0

How did O=[N+]([O-])c1c(NCCCO)cc(SCc2ccco2)c2nonc12 do in these assays?
HMGR II inh: 1; ABCG2 inh: 7; Diaph inh CS: 66*; Diaphorase act: 0.3; p47phox inh: -5; ABCB1 inh: 2

What do the screens show for `COc1ccc(-c2cc(C(F)(F)F)nc(SCCC(=O)N3CCN4CCCC4C3)n2)cc1` (stereo unspecified)?
HMGR II inh: 0; ABCG2 inh: 4; Diaph inh CS: 5; Diaphorase act: 0.9; p47phox inh: -13; ABCB1 inh: 1

Results for CCOC(=O)N/N=C\c1ccc(C)s1 ?
HMGR II inh: 0; ABCG2 inh: 1; Diaph inh CS: 0; Diaphorase act: 1; p47phox inh: -2; ABCB1 inh: 0

How did COc1cc(/C=C2\SC(c3ccc(C)cc3)=NC2=O)cc(OC)c1O do in these assays?
HMGR II inh: -12; ABCG2 inh: 0; Diaph inh CS: 66*; Diaphorase act: 0.3; p47phox inh: -58; ABCB1 inh: 0

What do the screens show for `O=c1[nH]c2ccc(N=Cc3c(O)ccc4cc(Br)ccc34)cc2[nH]1`?
HMGR II inh: -9; ABCG2 inh: -1; Diaph inh CS: 55*; Diaphorase act: 0.4; p47phox inh: -37; ABCB1 inh: 0

What do the screens show for `CN(C)S(=O)(=O)c1ccc(-c2csc(-c3cccnc3)n2)cc1`?
HMGR II inh: 0; ABCG2 inh: 10; Diaph inh CS: 6; Diaphorase act: 0.9; p47phox inh: 10; ABCB1 inh: 0

What do the screens show for `CCCCN(CC)C(=O)CSc1nc2c(sc(=S)n2-c2ccc(OCC)cc2)c(=O)[nH]1`?
HMGR II inh: 3; ABCG2 inh: -1; Diaph inh CS: 72*; Diaphorase act: 0.3; p47phox inh: -4; ABCB1 inh: 0
